Compound activity: PubChem, several laboratories
Rows were chosen to be rich in hits. Some 1.1% of all compounds tested hit in one or more screens of this group.
aDG glyco up – alpha-DG glycosylation activation; activation, % at 10 µM; 360,000 tested, 0.22% active; Pro5-aDG cells, alpha-DG glycosylation AlphaScreen (IIH6); 0% Pro5, 100% B10-LARGE cell signal;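 active means activation of at least 8% versus controls, or a plate z-score of at least 8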;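 further: Pro5 are CHO cells carrying HIG-tagged alpha-DG that lacks glycosylation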
T cell modulator – T cell immune modulators affecting CD8 T cell-vesicle binding; 2C CD8+ T cell-vesicle binding, flow cytometry; stronger effect = lower value; response (vesicle binding), % at 7 µM; 330,000 tested, 0.068% active; AID 2052;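 active means response, share of CD8 T cells binding vesicles, and their 90th percentile fluorescence all below set limits, cut at about 80% in these data, passing the limit was not always enough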;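 further: values below 100% mean blocked vesicle binding to the CD8+ T cells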
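Assay system: 2C TCR transgenic mouse naive CD8+ T cells, MACS-purified | Read-out: CD8+ gate FL2 mean fluorescence as % of same-row positive control | Signal: High-throughput flow cytometry with anti-B7-1 and anti-CD8 staining | Timing: Binding step 1.5 h, 37 °C, antibody labelling 20 min, ice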
CaV13 ICDI inh – Primary screen for inhibitors of IQ motif and Ca2+-dependent inactivation inhibitor domain binding in CACNA1D, Förster resonance energy transfer in living cells, …; AID 743397; inhibition, % at 12.3 µM; 340,000 tested, 0.098% active; HEK cells, CFP/YFP FRET ICDI-IQ, plate reader, 10 min; percent FRET-ratio fall versus neutral wells;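 active means mean replicate inhibition of at least 30% and at least 1% of replicates passing that level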;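 further: 0% = median of the neutral control wells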
procasp3 activ – activators of human procaspase-3. P42574. recombinant procaspase-3 D3A, Ac-DEVD-pNA absorbance 405 nm. activation, % at 8.5 µM. 330,000 tested, 0.11% active;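 active means activation above the mean of all tested compounds plus 3 SD, cut at about 21% in these data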;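 further: 0% = DMSO alone and 100% = DMSO wells spiked with extra 5 µM PC-3 D3A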
Target sequence (P42574 whole entry D9A/D28A/D175A): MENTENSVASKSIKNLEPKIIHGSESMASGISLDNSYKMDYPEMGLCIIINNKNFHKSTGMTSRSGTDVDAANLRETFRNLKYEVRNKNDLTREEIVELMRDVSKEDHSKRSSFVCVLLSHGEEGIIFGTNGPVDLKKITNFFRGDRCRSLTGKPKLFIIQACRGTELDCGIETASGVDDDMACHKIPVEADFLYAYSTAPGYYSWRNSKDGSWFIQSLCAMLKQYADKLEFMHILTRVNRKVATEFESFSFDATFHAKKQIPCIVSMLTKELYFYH
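Test system: Procaspase-3 D3A mutant, all three cleavage aspartates alanine | Dosing: Single dose, 8.5 µM nominal compound, 0.8% DMSO | Schedule: 1 h preincubation, 2 h reaction | Technique: 405 nm absorbance of p-nitroaniline, reads at 0 and 120 min | Repeats: One well per compound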
procasp7 counter – activates human procaspase-7, counter-screen for procaspase-3 activators; activation, % at 8.5 µM; P55210; 330,000 tested, 0.093% active; recombinant procaspase-7, Ac-DEVD-pNA absorbance 405 nm; D23A/D198A/D206A triple mutant, cannot self-cleave; scale: DMSO 0, 5 µM enzyme 100;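 active means percent activation above the screen-wide mean plus 3 SD, cut at about 25% in these data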
Target sequence (P55210 whole entry D23A/D198A/D206A): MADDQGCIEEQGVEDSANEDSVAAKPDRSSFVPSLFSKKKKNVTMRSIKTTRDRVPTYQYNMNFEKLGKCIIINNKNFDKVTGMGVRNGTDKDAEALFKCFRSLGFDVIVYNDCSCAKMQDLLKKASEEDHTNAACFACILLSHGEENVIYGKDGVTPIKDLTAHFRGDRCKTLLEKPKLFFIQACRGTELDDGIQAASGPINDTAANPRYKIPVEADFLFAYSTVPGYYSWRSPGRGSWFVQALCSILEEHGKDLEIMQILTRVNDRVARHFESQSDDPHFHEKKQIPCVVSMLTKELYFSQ
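Assay system: Uncleavable procaspase-7 mutant enzyme; Input: 2 µM procaspase-7 mutant as dispensed; Also added: DEVD-pNA substrate; Medium: Zinc-free HEPES pH 7.4 with 300 mM NaCl, 0.01% Triton X-100; Timing: 1 h compound preincubation, 2 h substrate cleavage, 25 °C; Measured by: Epi-absorbance of released pNA at 405 nm, two timepoints.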
GRK2 inh – inhibitors of human GRK2 displacing RNA aptamer; 330,000 tested, 0.59% active; bead flow cytometry, FAM-aptamer displacement from GRK2; P25098; inhibition of aptamer binding, % at 10 µM;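 active means inhibition of aptamer binding above 40%, roughly 3 SD of noise, on plates passing a quality check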;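 further: median bead fluorescence of bound FAM aptamer so fluorescent compounds give negative values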
GRK2 inh confirm – confirmation of human GRK2 inhibitors displacing RNA aptamer | 2,000 tested, 4% active | bead-bound GRK2, FAM-aptamer displacement, flow cytometry | aptamer displacement, % at 10 µM | shares compounds with GRK2 inh;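 active means aptamer displacement above 40%, near three times the noise of non-fluorescent compounds, on plates passing quality checks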;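 further: negative values mostly reflect intrinsic compound fluorescence rather than true enhancement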
Aptamer quench SP – counter-screen for GRK2 aptamer inhibitors: fluorescent aptamer quenchers | shares compounds with GRK2 inh | Carboxyfluorescein RNA aptamer on beads, flow cytometry quenching; stronger effect = lower value | fluorescence response (% of DMSO), % at 10 µM | 2,000 tested, under 10 active | AID 504580;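 active means compounds that quench the bead-bound fluorescent RNA probe, cutting fluorescence to under half of the solvent control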;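 further: counterscreen run without GRK2 so only probe quenching by compound is measured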
GRK2 CP2 – confirmation of human GRK2 inhibitors binding RNA aptamer site; bead-bound GRK2, FAM-aptamer displacement, flow cytometry; shares compounds with GRK2 inh; inhibition of aptamer binding, % at 10 µM; 360 tested, under 10 active;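 active means inhibition of aptamer binding above 40%, about triple the noise seen with nonglowing compounds, on plates passing quality control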;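 further: negative values mostly come from compounds that fluoresce themselves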
FAM quench CP2 – quenches fluorescent RNA aptamer, GRK2 hit artifact. shares compounds with GRK2 inh. carboxyfluorescein RNA aptamer beads, flow cytometry quenching; stronger effect = lower value. fluorescence response vs DMSO, % at 10 µM. 360 tested, under 10 active;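 active means response vs DMSO under 50%, meaning signal dropped by over half, treated as fluorescence quencher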;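 further: labelled aptamer on streptavidin beads without GRK2 as a quench counter-screen; 100% = bead fluorescence of DMSO wells and lower means quenching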
Active calls of the source: *; i = inactive; x = no result given.

SMILES | aDG glyco up | T cell modulator | CaV13 ICDI inh | procasp3 activ | procasp7 counter | GRK2 inh | GRK2 inh confirm | Aptamer quench SP | others
Cc1cn(C2OC(COC(=O)c3ccccc3)C(O)C2O)c(=O)[nH]c1=O (stereo not drawn) | 0.1 | 686.1 | -9.6 | 1.0 | -7.7 | 0.0 | x | x
COc1cc(-c2ccc3c(=O)c4ccccc4sc3c2)cc(OC)c1OC | 0.9 | i | -10.5 | -2.3 | -0.7 | 100.0* | x | x | GRK2 CP2=-10.8;FAM quench CP2=99.0
Cc1c(C(=O)OC2CCC(C)CC2)[nH]c2c1C(=O)CCC2 (stereo not drawn) | 0.0 | 629.6 | -2.6 | 6.1 | 3.7 | 1.0 | x | x
CCc1nnc(NS(=O)(=O)c2ccc(NC(=O)COc3ccc4ccccc4c3)cc2)s1 | -0.2 | 30.4 | -5.5 | -8.6 | -0.9 | 51.0* | 3.3 | 97.5
CCOC(=O)/C(N=Nc1ccc(F)cc1)=C(/O)c1ccc([N+](=O)[O-])cc1 | 0.0 | 899.5 | x | -5.4 | -12.3 | 0.0 | x | x
Cc1ccc(-c2cc(NC(=O)Cc3c(C)[nH]c4ccccc34)ccc2Nc2cccnc2)cc1 | x | x | -2.5 | x | x | x | x | x
CCOCc1cnc(C)nc1NCC(=O)c1c(C)[nH]c2ccccc12 | -0.1 | 179.1 | x | -9.9 | 9.8 | 56.0* | -0.9 | 100.1
C[C@H]1CN(c2ccc(N3CCNC[C@@H]3C)cc2C#N)CCN1Cc1ccccc1 | x | x | -11.0 | x | x | x | x | x
CN(CC(=O)Nc1cccc(F)c1)C(=O)CCc1nc2sc3c(c2c(=O)[nH]1)CCCC3 | 0.4 | 48.6 | -6.9 | 5.1 | -2.7 | 11.0 | 0.6 | 97.7
O=C(NN1CCOCC1)c1cc(-c2ccccc2)nc2ccccc12 | 0.1 | 328.4 | -4.4 | 8.2 | 6.6 | 71.0* | 1.2 | 98.3
Cc1ccc(C)c(NC(=O)c2cc3ccccn3n2)c1 | 0.0 | 699.4 | -4.9 | -2.2 | -1.8 | 1.0 | x | x
COc1cc(CCC(=O)N2CCN(c3ncccn3)CC2)cc(OC)c1OC | -0.4 | 212.3 | 4.7 | -8.5 | 6.1 | 1.0 | x | x
CCCCCCCCN1C(=O)[C@@H](CC(=O)NCc2ccc(OC)c(OC)c2)C[C@@]2(C(=O)OC)C1=C[C@H](C(C)(C)C)O[C@@H]2C | x | x | -8.8 | x | x | x | x | x
COc1ccccc1NC(=O)COC(=O)c1ccc([N+](=O)[O-])s1 | 1.7 | 226.3 | 7.2 | -6.8 | -2.8 | 0.0 | x | x
Cc1ccc(CSc2nc3ccncc3[nH]2)cc1 | -0.1 | 0.0 | -3.2 | 10.6 | 0.5 | 78.0* | 0.7 | 100.4
Fc1ccc(CNc2cnccn2)cc1 | 0.0 | 310.2 | -5.5 | 2.5 | 3.5 | 64.0* | -1.0 | 99.5
CCOC(=O)c1ccc(NC(=O)CC2S/C(=N/N=C3/NC(=O)CS3)NC2=O)cc1 (stereo not drawn) | 0.0 | 255.3 | -5.0 | -2.3 | 9.8 | 6.0 | x | x
C=CCC(CC(O)COCCC)C(=O)NNC(=S)Nc1ccccc1 (stereo not drawn) | 0.7 | 456.4 | -4.3 | -0.7 | -4.0 | 46.0* | -4.7 | 91.7
Cc1cn(C2OC(COC(=O)c3ccccc3)C(OC(=O)c3ccccc3)C2OC(=O)c2ccccc2)c(=O)[nH]c1=O (stereo not drawn) | 0.4 | 440.4 | -7.0 | -12.4 | 2.1 | 100.0* | -1.1 | 103.7
